Values joined by “and” are separate entries in the source; they are usually repeats but may differ in a detail not shown here. Identical values can stand only once.
Assays:
Type in all cases: in vivo, human
[1] = tested on: pancreatic ductal adenocarcinoma (PDA); test: Phase 2 efficacy
Procedure, shortened: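 Oral test compound 300 mg QD plus anti-PD-1 antibody 200 mg IV Q3W. PD-1/PD-L1 IR cohort: progression on anti-PD-1/PD-L1 (RECIST or irRC). prOVCA cohort: progression ≤6 months after ≥4 platinum cycles. PDA cohort: ≥1 prior systemic line. Investigator assessed best response per RECIST v1.1 and irRC. ORR used confirmed responses with Clopper–Pearson 95% CI; all dosed patients. Screening tissue was profiled for MSI/MMR, TMB and gene expression.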

[2] = Phase 1b plasma pharmacokinetics of ARRY-382 and metabolites; conditions: for RAUC (accumulation ratio), geometric mean (geometric %CV) / Ctrough, geometric mean (geometric %CV) / RCmax (accumulation ratio), geometric mean (geometric %CV) / AUC(0-t) / Cmax / Tmax: Phase 1b; for AUC / AUC(0-t) / Cmax / Tmax: human, plasma, oral; for AUC(0-t): AUClast; for AUC(0-t) / Cmax: geometric mean (geometric %CV); for Tmax: median (range)
Procedure, shortened: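 Blood was collected for plasma test compound and its N-oxide, N-desmethyl and sulfate metabolites. Trough samples were taken ≤120 min before the oral dose on cycle 1 day 15 and day 1 of cycles 3–6. Doses were 200–400 mg QD in Phase 1b and 300 mg QD in Phase 2. Non-compartmental parameters were estimated per patient in the PK set, reported as geometric mean (geometric %CV) and Tmax as median (range).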

[3] = tested on: selected advanced solid tumors; test: Phase 1b efficacy; conditions: for ORR, % (95% CI) / ir-ORR, % (95% CI): confirmed
Procedure, shortened: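 Oral test compound 200–400 mg QD plus anti-PD-1 antibody 2 mg/kg IV Q3W in patients with measurable or evaluable disease. Investigator assessed best response per RECIST v1.1, with immune-related response also evaluated. ORR used confirmed responses with two-sided 95% CI (Clopper–Pearson exact binomial). All patients receiving ≥1 dose were analysed. PD-L1 status came from screening tissue tested locally.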

[4] = Cycle 2 day 1, ARRY-382 200 mg, n = 4
[5] = Cycle 2 day 1, ARRY-382 300 mg, n = 4
[6] = Cycle 2 day 1, ARRY-382 400 mg, n = 3
[7] = 200 mg, Cycle 1 day 1, ARRY-382 200 mg, n = 6
[8] = 200 mg, Cycle 2 day 1, ARRY-382 200 mg, n = 4
[9] = 300 mg, Cycle 1 day 1, ARRY-382 300 mg, n = 6
[10] = 300 mg, Cycle 2 day 1, ARRY-382 300 mg, n = 4
[11] = 400 mg, Cycle 1 day 1, ARRY-382 400 mg, n = 7
[12] = 400 mg, Cycle 2 day 1, ARRY-382 400 mg, n = 3

Q: Which results are given for `Cc1cccc(Cn2nc(C3CC3)c3c(NC(=O)c4cnc5cc(OCCN6CCN(C)CC6)ccn45)cccc32)n1` [ARRY-382]?
A: Median OS ([1]; PDA): 2.2 (95% CI, 1.5–4.9) months; Median PFS ([1]; PDA): 1.4 (95% CI, 0.9–2.8) months; Median irPFS per irRC ([1]; PDA): 1.3 (95% CI, 0.9–2.7) months; DOR of confirmed PR ([1]; PDA cohort, 1 patient (MSI-Stable, TMB-Low, PD-L1 negative)): 2.4 months; Best overall response: CR ([1]; PDA, N = 27): 0 (0.0) n (%); Best overall response: NE ([1]; PDA, N = 27): 14 (51.9) n (%); Best overall response: PD ([1]; PDA, N = 27): 7 (25.9%) n (%) and 7 (25.9) n (%); Best overall response: PR ([1]; PDA, N = 27): 1 (3.7) n (%); Best overall response: SD ([1]; PDA, N = 27): 5 (18.5) n (%); Immune-related best overall response: CR ([1]; PDA, N = 27): 0 (0.0) n (%); Immune-related best overall response: NE ([1]; PDA, N = 27): 19 (70.4) n (%); Immune-related best overall response: PD ([1]; PDA, N = 27): 0 (0.0) n (%); Immune-related best overall response: PR ([1]; PDA, N = 27): 1 (3.7) n (%); Immune-related best overall response: SD ([1]; PDA, N = 27): 7 (25.9) n (%); ORR, % (95% CI) ([1]; confirmed, PDA, N = 27): 3.7 (0.1–19.0) %; ir-ORR, % (95% CI) ([1]; confirmed, PDA, N = 27): 3.7 (0.1–19.0) %; RAUC (accumulation ratio), geometric mean (geometric %CV) ([2]; Cycle 2 day 1, ARRY-382 200 mg, n = 3): 3.03 (47.9); Ctrough, geometric mean (geometric %CV) [2, 4]: 576 (59.5) ng/mL; RCmax (accumulation ratio), geometric mean (geometric %CV) [2, 4]: 2.53 (48.2); RAUC (accumulation ratio), geometric mean (geometric %CV) ([2]; Cycle 2 day 1, ARRY-382 300 mg, n = 2): 1.92 (NC); Ctrough, geometric mean (geometric %CV) [2, 5]: 667 (27.7) ng/mL; RCmax (accumulation ratio), geometric mean (geometric %CV) [2, 5]: 2.51 (95.7); RAUC (accumulation ratio), geometric mean (geometric %CV) ([2]; Cycle 2 day 1, ARRY-382 400 mg, n = 2): 3.52 (NC); Ctrough, geometric mean (geometric %CV) [2, 6]: 627 (126) ng/mL; RCmax (accumulation ratio), geometric mean (geometric %CV) [2, 6]: 2.28 (54.2); AUC ([2]; 200 mg): 22800 ng·h/mL; AUC(0-t) [2, 7]: 3720 ng·h/mL; AUC(0-t) [2, 8]: 22800 ng·h/mL; Cmax [2, 7]: 773 ng/mL; Cmax [2, 8]: 1560 ng/mL; Tmax [2, 7]: 2 h; Tmax [2, 8]: 2 h; AUC ([2]; 300 mg): 30600 ng·h/mL; AUC(0-t) [2, 9]: 4890 ng·h/mL; AUC(0-t) [2, 10]: 30600 ng·h/mL; Cmax [2, 9]: 995 ng/mL; Cmax [2, 10]: 2260 ng/mL; Tmax [2, 9]: 4.01 h; Tmax [2, 10]: 4.18 h; AUC ([2]; 400 mg): 30800 ng·h/mL; AUC(0-t) [2, 11]: 6790 ng·h/mL; AUC(0-t) [2, 12]: 30800 ng·h/mL; Cmax [2, 11]: 1330 ng/mL; Cmax [2, 12]: 2560 ng/mL; Tmax [2, 11]: 4.07 h; Tmax [2, 12]: 1.98 h; Median OS ([3]; 200-mg cohort): 14.7 [95% CI, 5.2–not reached (NR)] months; Median PFS ([3]; 200-mg cohort): 4.7 (95% CI, 1.4–33.1) months; Median irPFS per irRC ([3]; 200-mg cohort): 3.0 (95% CI, 1.4–16.1) months; DOR of confirmed PR ([3]; 200-mg cohort, 1 patient with MSI-High PDA): 29.2 months; Median OS ([3]; 300-mg cohort): 6.5 (95% CI, 1.0–NR) months; Median PFS ([3]; 300-mg cohort): 2.3 (95% CI, 1.3–5.7) months; Median irPFS per irRC ([3]; 300-mg cohort): 2.5 (95% CI, 1.4–7.1) months; DOR of confirmed PR ([3]; 300-mg cohort, 1 patient with ovarian cancer): 3.1 months; Median OS ([3]; 400-mg cohort): 7.4 (95% CI, 2.1–14.1) months; Median PFS ([3]; 400-mg cohort): 1.4 (95% CI, 0.5–2.6) months; Median irPFS per irRC ([3]; 400-mg cohort): 1.3 (95% CI, 0.5–1.5) months; Best overall response: CR ([3]; ARRY-382 200 mg, N = 6): 0 (0.0) n (%); Best overall response: NE ([3]; ARRY-382 200 mg, N = 6): 1 (16.7) n (%); Best overall response: PD ([3]; ARRY-382 200 mg, N = 6): 1 (16.7) n (%); Best overall response: PR ([3]; ARRY-382 200 mg, N = 6): 1 (16.7) n (%); Best overall response: SD ([3]; ARRY-382 200 mg, N = 6): 3 (50.0) n (%); Immune-related best overall response: CR ([3]; ARRY-382 200 mg, N = 6): 0 (0.0) n (%); Immune-related best overall response: NE ([3]; ARRY-382 200 mg, N = 6): 1 (16.7) n (%); Immune-related best overall response: PD ([3]; ARRY-382 200 mg, N = 6): 1 (16.7) n (%); Immune-related best overall response: PR ([3]; ARRY-382 200 mg, N = 6): 1 (16.7) n (%); Immune-related best overall response: SD ([3]; ARRY-382 200 mg, N = 6): 3 (50.0) n (%); Best overall response: CR ([3]; ARRY-382 300 mg, N = 6): 0 (0.0) n (%); Best overall response: NE ([3]; ARRY-382 300 mg, N = 6): 0 (0.0) n (%); Best overall response: PD ([3]; ARRY-382 300 mg, N = 6): 3 (50.0) n (%); Best overall response: PR ([3]; ARRY-382 300 mg, N = 6): 1 (16.7) n (%); Best overall response: SD ([3]; ARRY-382 300 mg, N = 6): 2 (33.3) n (%); Immune-related best overall response: CR ([3]; ARRY-382 300 mg, N = 6): 0 (0.0) n (%); Immune-related best overall response: NE ([3]; ARRY-382 300 mg, N = 6): 2 (33.3) n (%); Immune-related best overall response: PD ([3]; ARRY-382 300 mg, N = 6): 0 (0.0) n (%); Immune-related best overall response: PR ([3]; ARRY-382 300 mg, N = 6): 1 (16.7) n (%); Immune-related best overall response: SD ([3]; ARRY-382 300 mg, N = 6): 3 (50.0) n (%); Best overall response: CR ([3]; ARRY-382 400 mg, N = 7): 0 (0.0) n (%); Best overall response: NE ([3]; ARRY-382 400 mg, N = 7): 2 (28.6) n (%); Best overall response: PD ([3]; ARRY-382 400 mg, N = 7): 5 (71.4) n (%); Best overall response: PR ([3]; ARRY-382 400 mg, N = 7): 0 (0.0) n (%); Best overall response: SD ([3]; ARRY-382 400 mg, N = 7): 0 (0.0) n (%); Immune-related best overall response: CR ([3]; ARRY-382 400 mg, N = 7): 0 (0.0) n (%); Immune-related best overall response: NE ([3]; ARRY-382 400 mg, N = 7): 4 (57.1) n (%); Immune-related best overall response: PD ([3]; ARRY-382 400 mg, N = 7): 1 (14.3) n (%); Immune-related best overall response: PR ([3]; ARRY-382 400 mg, N = 7): 0 (0.0) n (%); Immune-related best overall response: SD ([3]; ARRY-382 400 mg, N = 7): 2 (28.6) n (%); Best overall response: CR ([3]; Total, N = 19): 0 (0.0) n (%); Best overall response: NE ([3]; Total, N = 19): 3 (15.8) n (%); Best overall response: PD ([3]; Total, N = 19): 9 (47.4) n (%); Best overall response: PR ([3]; Total, N = 19): 2 (10.5) n (%); Best overall response: SD ([3]; Total, N = 19): 5 (26.3) n (%); Immune-related best overall response: CR ([3]; Total, N = 19): 0 (0.0) n (%); Immune-related best overall response: NE ([3]; Total, N = 19): 7 (36.8) n (%); Immune-related best overall response: PD ([3]; Total, N = 19): 2 (10.5) n (%); Immune-related best overall response: PR ([3]; Total, N = 19): 2 (10.5) n (%); Immune-related best overall response: SD ([3]; Total, N = 19): 8 (42.1) n (%); ORR, % (95% CI) ([3]; ARRY-382 200 mg, N = 6): 16.7 (0.4–64.1) %; ir-ORR, % (95% CI) ([3]; ARRY-382 200 mg, N = 6): 16.7 (0.4–64.1) %; ORR, % (95% CI) ([3]; ARRY-382 300 mg, N = 6): 16.7 (0.4–64.1) %; ir-ORR, % (95% CI) ([3]; ARRY-382 300 mg, N = 6): 16.7 (0.4–64.1) %; ORR, % (95% CI) ([3]; ARRY-382 400 mg, N = 7): 0.0 (0.0–41.0) %; ir-ORR, % (95% CI) ([3]; ARRY-382 400 mg, N = 7): 0.0 (0.0–41.0) %; ORR, % (95% CI) ([3]; Total, N = 19): 10.5 (1.3–33.1) %; ir-ORR, % (95% CI) ([3]; Total, N = 19): 10.5 (1.3–33.1) %
